Results: ChEMBL document CHEMBL1143246, “Design and synthesis of bicyclic pyrimidinones as potent and orally bioavailable HIV-1 integrase inhibitors” (J Med Chem, 2008)

Key:
[1] = Half life in rat at 3 mg/kg, iv; type: ADME, organism-based; design: dose 3 mg/kg, route intravenous; details: in vivo
In short: (§1)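 In vivo PK: iv dosing in DMSO/PEG400/H₂O mixtures, oral dosing as methylcellulose suspension. Half-life was taken after iv dosing; AUC and Cmax after po dosing.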

[2] = molecular target: T1, DNA polymerase alpha catalytic subunit (Homo sapiens, UniProt P09884); assay: Inhibition of human DNA polymerase alpha
T1 sequence (P09884 whole entry): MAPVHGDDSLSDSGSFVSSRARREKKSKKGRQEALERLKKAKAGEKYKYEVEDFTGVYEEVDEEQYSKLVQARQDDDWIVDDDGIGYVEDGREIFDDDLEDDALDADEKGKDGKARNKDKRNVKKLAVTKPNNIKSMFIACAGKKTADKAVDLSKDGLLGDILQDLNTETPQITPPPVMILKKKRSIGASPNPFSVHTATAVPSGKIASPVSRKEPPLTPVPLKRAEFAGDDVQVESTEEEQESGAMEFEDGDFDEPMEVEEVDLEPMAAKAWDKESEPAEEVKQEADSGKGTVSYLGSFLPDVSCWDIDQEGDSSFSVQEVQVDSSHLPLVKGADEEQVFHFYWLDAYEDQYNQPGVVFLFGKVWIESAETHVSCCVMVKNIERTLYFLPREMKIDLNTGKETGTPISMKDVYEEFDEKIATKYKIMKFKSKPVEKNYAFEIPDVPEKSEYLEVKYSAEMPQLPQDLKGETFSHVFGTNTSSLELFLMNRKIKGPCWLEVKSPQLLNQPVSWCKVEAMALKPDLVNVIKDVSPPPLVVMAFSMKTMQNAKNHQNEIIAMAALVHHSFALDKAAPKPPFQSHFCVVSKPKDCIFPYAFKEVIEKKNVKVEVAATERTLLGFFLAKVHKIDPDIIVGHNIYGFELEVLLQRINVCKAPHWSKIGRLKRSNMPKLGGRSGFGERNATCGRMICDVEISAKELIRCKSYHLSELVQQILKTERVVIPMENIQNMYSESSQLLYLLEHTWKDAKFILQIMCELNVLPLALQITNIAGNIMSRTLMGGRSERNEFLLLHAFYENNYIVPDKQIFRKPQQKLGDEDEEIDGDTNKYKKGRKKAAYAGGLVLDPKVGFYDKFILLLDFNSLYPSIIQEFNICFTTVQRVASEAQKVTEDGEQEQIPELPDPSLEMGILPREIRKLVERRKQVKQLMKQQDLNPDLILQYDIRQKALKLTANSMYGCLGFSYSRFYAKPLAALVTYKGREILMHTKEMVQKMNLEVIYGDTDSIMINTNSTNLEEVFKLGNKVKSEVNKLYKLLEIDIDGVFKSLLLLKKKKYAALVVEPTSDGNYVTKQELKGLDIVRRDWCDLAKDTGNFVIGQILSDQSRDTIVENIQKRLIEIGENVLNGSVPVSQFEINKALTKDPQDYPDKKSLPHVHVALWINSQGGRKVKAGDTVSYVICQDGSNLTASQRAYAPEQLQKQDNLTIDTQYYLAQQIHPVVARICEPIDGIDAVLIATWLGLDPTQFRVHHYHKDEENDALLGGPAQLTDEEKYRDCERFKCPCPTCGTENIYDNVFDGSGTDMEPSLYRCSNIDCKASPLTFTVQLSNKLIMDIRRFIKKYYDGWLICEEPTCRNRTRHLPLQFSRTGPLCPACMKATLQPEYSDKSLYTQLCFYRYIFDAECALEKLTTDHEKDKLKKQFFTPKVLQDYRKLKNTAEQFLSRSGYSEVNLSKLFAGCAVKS

Canis familiaris [3] = assay: Oral bioavailability in dog at 2 mg/kg; type: ADME, organism-based, Canis lupus familiaris; details: in vivo; in short: as §1
[4] = Protein binding in rat plasma; type: ADME, cell-free; details: read-out: PPB (converted)
In short: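 Plasma protein binding was measured by ultrafiltration after a 1 h incubation of compound in plasma at 37 °C.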

Cytochrome P450 2C9 = Cytochrome P450 2C9 (Homo sapiens, UniProt P11712); assay: Inhibition of CYP2C9; type: ADME
[5] = Volume of distribution at steady state in rat at 3 mg/kg, iv or 10 mg/kg, po; type: ADME, organism-based; details: in vivo, read-out: Vdss
In short: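 Rats received 3 mg/kg intravenously in DMSO/PEG400/H₂O (20%-60%-20%) and 10 mg/kg orally as a 1% methylcellulose suspension. Volume of distribution was derived from the plasma profiles.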

[6] = test system: Human immunodeficiency virus 1; assay: Antiviral activity against HIV1 in human MT4 cell assessed as inhibition of virus spread in presence of 10% fetal bovine serum; type: functional; details: Human immunodeficiency virus 1, MT4; read-out: CIC95
In short: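 Spread of HIV-1 infection in MT-4 human T-lymphoid cell culture with 10% fetal bovine serum; CIC95 is the concentration inhibiting spread by ≥95%; mean of at least three independent experiments.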

[7] = Inhibition of recombinant HIV1 integrase strand transfer activity
Liver microsomes [8] = assay: Metabolic stability in rat liver microsomes in presence of NADPH and UDPGA; type: ADME, Microsome
In short: (§2)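 Multiple time points over 1 h: compound 1 µM with liver microsomes 1 mg/mL, in the presence of both UDPGA and NADPH; degradation followed by LC/MS/MS.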

[9] = Half life in rhesus monkey at 2 mg/kg, iv; type: ADME, organism-based, Macaca mulatta; design: dose 2 mg/kg, route intravenous; details: in vivo
In short: (§3)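 Rhesus dosed 2 mg/kg iv in DMSO; oral arm 10 mg/kg as 0.5% methylcellulose suspension; plasma clearance and iv half-life.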

DNA polymerase beta = DNA polymerase beta (Homo sapiens, UniProt P06746); assay: Inhibition of human DNA polymerase beta
Cytochrome P450 2D6 = Cytochrome P450 2D6 (Homo sapiens, UniProt P10635); assay: Inhibition of CYP2D6; type: ADME
Liver microsomes [10] = assay: Metabolic stability in human liver microsomes in presence of NADPH and UDPGA; type: ADME, Microsome; in short: as §2
[11] = Inhibition of HIV-RNase-H; design: species or system Human immunodeficiency virus
[12] = Cmax in dog at 2 mg/kg, po; type: ADME, organism-based, Canis lupus familiaris; design: dose 2 mg/kg, route oral; details: in vivo; in short: as §1
[13] = Plasma clearance in rhesus monkey at 2 mg/kg, iv or 10 mg/kg, po; type: ADME, organism-based, Macaca mulatta; in short: as §3
Liver = assay: Metabolic stability in dog liver microsomes in presence of NADPH and UDPGA; type: ADME, Canis lupus familiaris, Microsome; in short: as §2
[14] = Protein binding in dog plasma; type: ADME, cell-free, Canis lupus familiaris; details: read-out: PPB (converted)
In short: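 Plasma protein binding measured by ultrafiltration after incubation at 37 °C for 1 h.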

[15] = Cmax in rhesus monkey at 10 mg/kg, po; type: ADME, organism-based, Macaca mulatta; design: dose 10 mg/kg, route oral; details: in vivo
[16] = Half life in dog at 1 mg/kg, iv; type: ADME, organism-based, Canis lupus familiaris; design: dose 1 mg/kg, route intravenous; details: in vivo; in short: as §1
[17] = Oral bioavailability in rhesus monkey at 10 mg/kg; type: ADME, organism-based, Macaca mulatta; details: in vivo
[18] = Inhibition of human DNA polymerase gamma
[19] = AUC in rhesus monkey at 10 mg/kg, po; type: ADME, organism-based, Macaca mulatta; design: dose 10 mg/kg, route oral; details: plasma
Homo sapiens = species on record: Homo sapiens; assay: Protein binding in human plasma; details: read-out: PPB (converted)
[20] = test system: Human immunodeficiency virus 1; assay: Antiviral activity against HIV1 in human MT4 cell assessed as inhibition of virus spread in presence of 50% normal human serum; type: functional; details: Human immunodeficiency virus 1, MT4; read-out: CIC95
In short: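 Spread of HIV-1 infection in MT-4 human T-lymphoid cell culture with 50% normal human serum; CIC95 is the concentration inhibiting spread by ≥95%; mean of at least three independent experiments.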

[21] = Cmax in dog at 4 mg/kg, po; type: ADME, organism-based, Canis lupus familiaris; design: dose 4 mg/kg, route oral; details: in vivo; in short: as §1
Canis familiaris [22] = assay: AUC in dog at 2 mg/kg, po; type: ADME, organism-based, Canis lupus familiaris, Plasma; design: dose 2 mg/kg, route oral; details: in vivo; in short: as §1
[23] = Volume of distribution at steady state in rhesus monkey at 2 mg/kg, iv or 10 mg/kg, po; details: in vivo, read-out: Vdss
Cytochrome P450 2C19 = Cytochrome P450 2C19 (Homo sapiens, UniProt P33261); assay: Inhibition of CYP2C19; type: ADME
[24] = Volume of distribution at steady state in dog at 1 mg/kg, iv or 2 mg/kg, po; details: in vivo, read-out: Vdss
[25] = Plasma clearance in rat at 3 mg/kg, iv or 10 mg/kg, po; type: ADME, organism-based
[26] = Oral bioavailability in rat at 10 mg/kg; type: ADME, organism-based; details: in vivo; in short: as §1
Cytochrome P450 3A4 = Cytochrome P450 3A4 (Homo sapiens, UniProt P08684); assay: Inhibition of CYP3A4; type: ADME
[27] = molecular target: Voltage-gated inwardly rectifying potassium channel KCNH2 (Homo sapiens, UniProt Q12809); assay: Inhibition of human ERG
[28] = AUC in rat at 10 mg/kg, po; details: plasma

Sequence of Cytochrome P450 2C19 (P33261 whole entry): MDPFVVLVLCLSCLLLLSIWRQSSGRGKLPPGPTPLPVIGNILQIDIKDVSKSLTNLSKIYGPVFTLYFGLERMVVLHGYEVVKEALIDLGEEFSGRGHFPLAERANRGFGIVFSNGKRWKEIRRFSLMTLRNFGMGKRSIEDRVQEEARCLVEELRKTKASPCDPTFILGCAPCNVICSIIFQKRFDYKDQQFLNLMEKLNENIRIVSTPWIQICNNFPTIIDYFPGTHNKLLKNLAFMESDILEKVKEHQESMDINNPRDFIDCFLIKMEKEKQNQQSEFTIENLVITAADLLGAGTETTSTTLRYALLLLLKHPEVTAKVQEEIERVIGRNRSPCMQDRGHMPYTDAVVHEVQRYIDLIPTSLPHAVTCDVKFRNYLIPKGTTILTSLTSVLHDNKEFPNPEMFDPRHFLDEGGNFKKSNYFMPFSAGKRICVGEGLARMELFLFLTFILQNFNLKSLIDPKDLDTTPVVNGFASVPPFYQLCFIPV
Sequence of Cytochrome P450 2D6 (P10635 whole entry): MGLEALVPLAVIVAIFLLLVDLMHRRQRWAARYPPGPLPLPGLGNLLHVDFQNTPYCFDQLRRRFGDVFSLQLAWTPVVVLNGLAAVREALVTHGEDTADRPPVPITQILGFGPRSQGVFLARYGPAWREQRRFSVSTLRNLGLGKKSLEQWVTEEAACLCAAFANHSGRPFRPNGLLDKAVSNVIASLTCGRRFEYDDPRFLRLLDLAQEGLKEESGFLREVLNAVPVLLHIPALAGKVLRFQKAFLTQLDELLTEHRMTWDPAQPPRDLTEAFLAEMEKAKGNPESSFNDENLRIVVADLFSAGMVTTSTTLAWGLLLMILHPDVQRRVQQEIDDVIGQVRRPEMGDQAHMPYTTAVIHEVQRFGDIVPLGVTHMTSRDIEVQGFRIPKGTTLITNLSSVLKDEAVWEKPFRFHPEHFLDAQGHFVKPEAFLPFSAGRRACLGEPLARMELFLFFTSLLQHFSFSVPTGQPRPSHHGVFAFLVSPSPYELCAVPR
Sequence of Cytochrome P450 3A4 (P08684 whole entry): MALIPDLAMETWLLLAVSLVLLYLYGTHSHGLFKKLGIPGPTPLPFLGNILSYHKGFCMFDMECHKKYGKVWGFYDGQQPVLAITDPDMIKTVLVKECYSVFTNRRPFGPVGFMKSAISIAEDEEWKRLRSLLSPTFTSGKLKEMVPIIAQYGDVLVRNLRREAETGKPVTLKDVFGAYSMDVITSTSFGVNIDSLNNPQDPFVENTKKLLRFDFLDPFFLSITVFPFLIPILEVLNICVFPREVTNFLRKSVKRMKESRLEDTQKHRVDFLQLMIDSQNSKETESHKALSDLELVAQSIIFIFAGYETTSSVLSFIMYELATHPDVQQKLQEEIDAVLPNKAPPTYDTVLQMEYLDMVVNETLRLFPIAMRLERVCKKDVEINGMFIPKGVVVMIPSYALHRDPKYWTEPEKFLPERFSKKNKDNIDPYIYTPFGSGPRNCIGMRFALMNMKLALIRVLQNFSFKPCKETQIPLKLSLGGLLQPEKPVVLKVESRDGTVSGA
Sequence of Cytochrome P450 2C9 (P11712 whole entry): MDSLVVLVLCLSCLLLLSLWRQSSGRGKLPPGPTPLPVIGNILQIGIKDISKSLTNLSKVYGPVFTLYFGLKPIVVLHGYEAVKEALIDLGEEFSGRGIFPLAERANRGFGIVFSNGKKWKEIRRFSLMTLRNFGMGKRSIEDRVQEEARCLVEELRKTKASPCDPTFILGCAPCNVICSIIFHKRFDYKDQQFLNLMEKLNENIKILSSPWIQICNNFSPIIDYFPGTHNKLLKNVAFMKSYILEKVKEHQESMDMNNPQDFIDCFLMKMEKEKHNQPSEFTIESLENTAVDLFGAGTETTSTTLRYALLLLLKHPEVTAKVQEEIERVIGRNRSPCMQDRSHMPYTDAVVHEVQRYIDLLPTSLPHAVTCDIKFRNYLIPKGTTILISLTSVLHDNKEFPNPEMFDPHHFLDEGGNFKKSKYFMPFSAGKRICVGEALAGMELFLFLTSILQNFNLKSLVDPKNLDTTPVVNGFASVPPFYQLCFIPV
Sequence of Voltage-gated inwardly rectifying potassium channel KCNH2 (Q12809 whole entry): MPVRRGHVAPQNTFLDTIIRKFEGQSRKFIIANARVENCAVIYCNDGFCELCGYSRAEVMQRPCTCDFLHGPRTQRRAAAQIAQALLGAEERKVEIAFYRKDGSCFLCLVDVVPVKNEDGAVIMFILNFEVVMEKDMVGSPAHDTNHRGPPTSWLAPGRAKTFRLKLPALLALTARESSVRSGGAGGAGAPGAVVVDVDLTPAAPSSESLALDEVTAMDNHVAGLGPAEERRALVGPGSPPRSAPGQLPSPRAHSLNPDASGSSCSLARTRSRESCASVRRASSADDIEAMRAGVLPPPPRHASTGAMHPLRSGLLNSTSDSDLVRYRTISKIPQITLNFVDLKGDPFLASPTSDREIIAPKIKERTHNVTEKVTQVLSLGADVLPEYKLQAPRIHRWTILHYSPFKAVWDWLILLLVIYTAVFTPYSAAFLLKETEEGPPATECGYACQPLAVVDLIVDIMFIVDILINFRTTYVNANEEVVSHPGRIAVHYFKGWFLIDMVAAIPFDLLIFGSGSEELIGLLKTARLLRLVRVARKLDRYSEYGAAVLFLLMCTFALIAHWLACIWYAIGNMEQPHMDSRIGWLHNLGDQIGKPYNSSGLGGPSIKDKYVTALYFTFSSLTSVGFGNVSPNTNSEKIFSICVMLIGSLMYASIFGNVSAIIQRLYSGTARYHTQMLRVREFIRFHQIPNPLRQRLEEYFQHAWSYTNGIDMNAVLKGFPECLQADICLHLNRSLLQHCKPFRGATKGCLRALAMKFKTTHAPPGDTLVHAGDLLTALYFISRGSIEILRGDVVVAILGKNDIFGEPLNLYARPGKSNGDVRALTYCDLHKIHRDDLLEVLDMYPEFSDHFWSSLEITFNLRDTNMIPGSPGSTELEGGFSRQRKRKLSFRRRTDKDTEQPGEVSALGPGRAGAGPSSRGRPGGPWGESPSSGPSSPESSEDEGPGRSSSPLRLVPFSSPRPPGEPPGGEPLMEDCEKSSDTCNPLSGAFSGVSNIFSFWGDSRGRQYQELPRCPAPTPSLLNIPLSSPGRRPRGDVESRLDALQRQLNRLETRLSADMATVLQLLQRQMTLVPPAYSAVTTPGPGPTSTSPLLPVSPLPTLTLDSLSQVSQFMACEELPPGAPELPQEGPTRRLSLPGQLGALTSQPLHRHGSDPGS

- half-life [1]: 7.4 h
- IC50 [2]: > 10 µM
- F (Canis familiaris [3]): 61%
- fraction unbound [4]: 0.06
- IC50 (Cytochrome P450 2C9): 75 µM
- Vd [5]: 0.7 L/kg
- IC50 [7]: 0.012 µM
- Stability (Liver microsomes [8]): 11 µL/min/mg
- half-life [9]: 2.6 h
- IC50 (DNA polymerase beta): > 10 µM
- IC50 (Cytochrome P450 2D6): > 100 µM
- Stability (Liver microsomes [10]): 3 µL/min/mg
- IC50 [11]: > 50 µM
- Cmax [12]: 25 µM
- clearance [13]: 8 mL/min/kg
- Stability (Liver): 4 µL/min/mg
- fraction unbound [14]: 0.24
- Cmax [15]: 10 µM
- half-life [16]: 2.1 h
- bioavailability [17]: 31%
- IC50 [18]: > 10 µM
- AUC [19]: 14 µM·h
- fraction unbound (Homo sapiens): 0.19
- Cmax [21]: 27 µM
- AUC (Canis familiaris [22]): 31 µM·h
- Vd [23]: 0.7 L/kg
- IC50 (Cytochrome P450 2C19): > 100 µM
- Vd [24]: 0.9 L/kg
- clearance [25]: 7 mL/min/kg
- bioavailability [26]: 64%
- IC50 (Cytochrome P450 3A4): > 100 µM
- AUC [28]: 37 µM·h
SMILES: CN(C)C(=O)C(=O)N(C)[C@H]1CCCCn2c1nc(C(=O)NCc1ccc(F)cc1)c(O)c2=O
- IC95 [6]: 0.01 µM
- IC95 [20]: 0.013 µM
- IC50 [27]: > 10 µM
